# Screens from PubChem BioAssay.
# HCV core dimer = HCV core protein dimerization inhibition; TR-FRET GST/Flag-core106 dimerization, 1536-well; AID 1899; inhibition, % at 5 µM; actives 0.33% (n = 300,000);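 active = inhibition above the mean of all tested compounds plus 3 SD, set per screening campaign, cut at about 45% in these data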
#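 test system = GST/Flag-tagged HCV core106 proteins | probe or stimulus = Eu donor and XL665 acceptor anti-tag antibodies | times = compound-protein-antibody incubation 4 h at 22.5 °C | signal = TR-FRET, excitation 340 nm, emission 617 and 671 nm | measure = percent inhibition of core106 dimerization signal | controls = wells lacking GST-core106 and wells with excess unlabelled core106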
# MLLE-PAM2 inh = inhibitors of microRNA-mediated deadenylation, human PABP1 MLLE binding. actives 0.36% (n = 360,000). P11940. GST-MLLE / FITC-PAM2 fluorescence polarization. inhibition, % at 20 µM; in the data active = inhibition above about 35%, passing the limit was not always enough
# Target sequence (P11940 whole entry, looked up): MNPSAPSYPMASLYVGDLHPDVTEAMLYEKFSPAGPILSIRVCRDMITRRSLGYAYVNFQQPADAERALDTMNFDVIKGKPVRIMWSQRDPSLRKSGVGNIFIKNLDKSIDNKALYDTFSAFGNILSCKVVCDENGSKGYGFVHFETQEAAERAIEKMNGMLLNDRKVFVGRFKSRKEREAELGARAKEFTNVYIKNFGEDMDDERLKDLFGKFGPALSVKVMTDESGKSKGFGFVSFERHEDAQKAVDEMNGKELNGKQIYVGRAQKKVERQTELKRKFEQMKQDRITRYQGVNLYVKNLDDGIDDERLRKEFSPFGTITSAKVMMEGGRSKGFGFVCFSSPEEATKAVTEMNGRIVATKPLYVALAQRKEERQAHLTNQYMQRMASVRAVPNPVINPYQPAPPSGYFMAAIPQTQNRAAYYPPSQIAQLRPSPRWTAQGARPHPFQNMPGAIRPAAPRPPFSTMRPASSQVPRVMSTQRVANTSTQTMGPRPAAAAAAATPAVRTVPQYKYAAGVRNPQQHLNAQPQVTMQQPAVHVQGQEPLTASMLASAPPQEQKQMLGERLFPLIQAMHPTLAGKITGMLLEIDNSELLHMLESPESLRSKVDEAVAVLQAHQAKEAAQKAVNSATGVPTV
# HCV NS3 hel inh = inhibitors of Hepatitis C virus NS3 helicase. NS3 helicase DNA unwinding, Cy5 molecular beacon fluorescence. inhibition, % at 10.9 µM. actives 0.56% (n = 290,000);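 active = inhibition above the mean of all tested compounds plus 3 SD, set per campaign, cut at about 35% in these data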
#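 Test system: hepatitis C virus NS3 helicase domain fragment enzyme. Also added: annealed dual-labelled DNA beacon duplex, ATP-started. Timing: 60 min unwinding reaction at 25 °C after ATP addition. Technique: Cy5 fluorescence. Measure: % inhibition of unwinding.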
# PABP polyA inh = PABP-poly(A) binding inhibition | actives 1% (n = 290,000) | AID 2014 | PABP-poly(A) RNA binding, fluorescence polarization | inhibition, % at 35 µM;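 also: calls also rest on retests at 20 µM and on dose response follow-up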
# FID counter = counter-screen for HCV NS3 helicase inhibitors: DNA intercalator displacement; inhibition, % at 7.9 µM; actives 0.17% (n = 290,000); DNA fluorescent intercalator displacement, fluorescence; in the data active = inhibition above about 37%;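 also: higher means more ethidium bromide displaced from hairpin DNA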
# eIF4H FP inh = inhibitors of RNA binding by human eIF4H. eIF4H fluorescence polarization binding assay. inhibition, % at 35 µM. actives 0.94% (n = 290,000). AID 2012;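 also: calls also rest on retests at 20 µM and on dose response follow-up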
# A number is an active result; – = inactive; ? = inconclusive; · = not tested or not shown; + = active, no number. Sampled rows, rich in hits. Any-hit rate of the full collection: about 2%. Unless noted, no rule for the calls is given here.
SMILES,HCV core dimer,MLLE-PAM2 inh,HCV NS3 hel inh,PABP polyA inh,FID counter,eIF4H FP inh
CN1C(=O)N(CC(=O)Nc2ccc3c(c2)OCO3)C(=O)C12CCCCC2,·,–,·,·,·,·
OC(c1cccc(Cl)c1)c1nc(-c2csc3ccccc23)cs1 (stereo unspecified),·,–,·,·,·,·
Cc1ccc2[nH]c3c(NCCN4CCOCC4)ncnc3c2c1,·,–,–,–,–,–
Cc1ccc(C(=O)N/N=C/c2cccnc2)cc1Cl,·,–,·,·,·,·
CN1CCN(c2nc(-c3ccc(Cl)cc3)nc3ccccc23)CC1,·,–,–,–,39.1,–
COc1cccc(Nc2ncccc2C(=O)NCc2ccccc2)c1,·,–,–,102,–,85
COc1ccc(-c2nnn(CC(=O)N(Cc3ccccc3Cl)C(C(=O)NCC3CCCO3)c3ccco3)n2)cc1 (stereo unspecified),–,–,–,–,–,–
Cc1ccc(NC(=S)Nc2ccc3[nH]c(=O)[nH]c3c2)cc1C,–,42.8,–,–,–,–
O=C(CCl)Nc1cccc2ncccc12,–,–,–,31,–,104
COc1cccc(NC(=O)CN(C)C(=O)c2cc3c(s2)CCC(C)C3)c1 (stereo unspecified),–,–,·,·,·,·
Cc1cccc(/N=C/c2c(O)ccc3oc4c(c23)CCCC4)n1,–,–,–,–,–,–
CCc1nc(SCC(=O)c2ccc3c(c2)OCCO3)c2ccccc2n1,–,–,–,–,–,–
Fc1ccc(C[n+]2csc3ccccc32)cc1,–,42,–,–,–,–
COC(=O)CNC(=O)C(C)(C)Oc1ccc(Cl)cc1,–,–,–,–,–,–
O=C1CC(/C=C/c2ccccn2)=Nc2ccccc2N1,–,–,–,–,–,–
Cc1csc(=O)n1CCC(=O)OCC(=O)NNC(=O)c1ccc(Cl)cc1,·,45,·,·,·,·
COc1ccc(NS(=O)(=O)c2ccc(Br)cc2)cn1,–,–,–,–,–,–
O=C(NN=Cc1ccc2c(c1)CCC2)c1cccc([N+](=O)[O-])c1,·,–,·,·,·,·
CC1=C(C(=O)N2CCCCCC2)CC(CC(=O)NCc2cccs2)C(=O)N1Cc1ccccc1 (stereo unspecified),·,–,·,·,·,·
O=c1[nH]ncn1-c1cccc(C(F)(F)F)c1,–,–,–,–,–,59
CCc1cccc(NC(=O)C2CCCN2S(=O)(=O)c2ccc3c(c2)CC(C)N3C(C)=O)c1 (stereo unspecified),–,–,–,–,–,–
CC(C)CC(NC(=O)c1ccccc1)C(=O)N/N=C/c1ccco1 (stereo unspecified),–,–,–,+,–,58
Cc1c(NC(=S)NC(=O)c2ccc(COc3ccccc3)cc2)cccc1C(=O)O,–,39.4,–,–,–,–
C/C(=N\NC(=S)Nc1cccc(C)c1)c1cccc(N)c1,–,–,–,–,–,–
CC1=C(C(=O)N2CCOCC2)CC(CC(=O)NCC2CCCCC2)C(=O)N1Cc1ccc(C(C)(C)C)cc1 (stereo unspecified),·,–,·,·,·,·
SMILES,HCV core dimer,MLLE-PAM2 inh,HCV NS3 hel inh,PABP polyA inh,FID counter,eIF4H FP inh
CC1=NN(C(=O)c2ccc(C)cc2)C(O)(C(F)(F)OC(F)(F)F)C1 (stereo unspecified),–,–,–,–,–,–
O=C(c1ccco1)N1N=C(c2ccco2)CC1c1ccc(Cl)cc1Cl (stereo unspecified),·,–,·,·,·,·
CC1CCCCN1CC(=O)Nc1sccc1C#N (stereo unspecified),–,–,–,59,–,75
CSc1ncnc2c1ncn2CCCN1CCN(c2ccccn2)CC1,·,–,·,·,·,·
Cc1ccc(CNC(=O)Cn2cnc3c(NC(=O)OCc4ccccc4)ncnc32)o1,·,–,·,·,·,·
CC(C)Cn1c(-c2ccccc2)nc(=S)c2c1CCCC2,–,–,–,–,–,–
O=C1NC(=O)/C(=C/c2ccc(-c3cc(C(=O)O)ccc3Cl)o2)S1,–,–,–,83.3,–,92.0
CNCc1cc(Br)c(OCC(=O)Nc2ccccc2OC)c(OC)c1,–,–,–,–,–,–
O=C(N/N=C1\C(=O)c2cccc3cccc1c23)c1ccc(O)cc1,–,–,–,–,–,–
O=C(CSc1nncn1-c1ccccc1F)NC1CC1,·,–,·,·,·,·
CC[n+]1ccc(/C=C/c2ccc(N(C)C)cc2)c2ccccc21,·,–,–,–,56.7,–
S=C1NC2=C(CCCC2=C2SCCCS2)C(c2ccccc2)N1 (stereo unspecified),48,–,–,–,–,–
COc1ccc(CCNC(=O)c2sc(=S)n(C)c2N)cc1,–,43,–,–,–,–
CC1(C)N=C(N)N=C(N)N1c1cccc(C#N)c1,·,–,·,·,·,·
CCOC(=O)c1cc(C)sc1/N=C/C1=C(O)CCCC1=O,–,–,–,0.3,–,55
COc1ccc(OC)c(S(=O)(=O)NC(=O)C2(C)CCN2C(=O)CC2CCCC2)c1 (stereo unspecified),·,–,·,·,·,·
Cc1ccc(Cl)cc1NC(=O)C[n+]1ccc(Cc2ccc([N+](=O)[O-])cc2)cc1,–,–,–,–,39.7,–
COc1ccc(CC(=O)O/N=C(\N)c2cccc([N+](=O)[O-])c2)cc1,–,–,–,121.0,–,?
Cc1cc2cc(CNC(=O)c3ccc(S(=O)(=O)N4CCOCC4)cc3)ccc2n1C,–,46.8,–,–,–,–
CNC(=S)NCCc1ccc(OC)cc1,–,–,–,92,–,–
Cc1cccc(C)c1Cn1c(C)c(C(=O)NCc2ccc([N+](=O)[O-])cc2)sc1=O,·,–,·,·,·,·
CCOC(=O)N1C=CC=C[C@@H]2[C@@H](N3C(=O)c4ccccc4C3=O)C(=O)N21,–,–,–,93,–,–
CCOCCCn1c(=N)c(S(=O)(=O)c2ccc(C)cc2)cc2c(=O)n3cc(C)ccc3nc21,–,40.4,–,–,–,?
Clc1ccc2[nH]c3c(NCCCN4CCOCC4)ncnc3c2c1,–,–,–,–,38.0,–
Cc1nnc(N2C(=O)c3oc4ccccc4c(=O)c3C2c2ccco2)s1 (stereo unspecified),–,48,–,–,–,–
SMILES,HCV core dimer,MLLE-PAM2 inh,HCV NS3 hel inh,PABP polyA inh,FID counter,eIF4H FP inh
C=CCc1cccc(/C=N/c2ncccc2O)c1O,–,–,–,71,–,70
O=C(NCc1ccco1)c1sc(=S)n2c1[nH]c(=O)c1ccccc12,–,45,–,–,–,–
COc1ccc(NC(=S)NCCc2c(C)[nH]c3ccc(OC)cc23)cc1,–,–,–,–,–,–
COc1ccc(/C=C(\C#N)C(=O)Nc2cccc3ncccc23)cc1OC,–,–,–,–,–,–
Cn1cc(C(=O)N/N=C/C(Br)=C\c2ccccc2)ccc1=O,–,–,–,28,–,57
CC(=O)n1c2ccccc2c2c1c1ccccc1n2C,–,66,–,–,–,–
C=CCn1c(C)cc(C(=O)COc2ccc(C)nc2[N+](=O)[O-])c1C,–,–,–,–,–,?
